Reference: ChEMBL document CHEMBL4428066, “Small Molecule Reversible Inhibitors of Bruton's Tyrosine Kinase (BTK): Structure-Activity Relationships Leading to the Identification of 7-(2-Hydroxypropan-2-yl)-4-[2-methyl-3-(4-oxo-3,4-dihydroquinazolin-3-yl)phenyl]-9H-carbazole-1-carboxamide (BMS-935177)” (J Med Chem, 2016)
pIC50: −log10 of the molar value. Activity calls are given as the source filed them. No cut-off for these calls is given here.

Assays:
[1] = AUC (0 to 24 hrs) in Balb/C mouse at 10 mg/kg, po; type: ADME, organism-based; design: time < 24 hr, dose 10 mg/kg, route oral; details: in vivo
How it was run: (§1)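 Male Balb/C mice dosed orally once at 10 mg/kg in PEG300/TPGS/ethanol (90/5/5 v/v/v).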

[2] = Cmax in Balb/C mouse at 10 mg/kg, po; type: ADME, organism-based; design: dose 10 mg/kg, route oral; details: in vivo; how it was run: as §1
[3] = target: Tyrosine-protein kinase Tec (Homo sapiens, UniProt P42680); assay: Inhibition of partial length human TEC expressed in bacterial system
Chain of Tyrosine-protein kinase Tec (P42680 whole entry): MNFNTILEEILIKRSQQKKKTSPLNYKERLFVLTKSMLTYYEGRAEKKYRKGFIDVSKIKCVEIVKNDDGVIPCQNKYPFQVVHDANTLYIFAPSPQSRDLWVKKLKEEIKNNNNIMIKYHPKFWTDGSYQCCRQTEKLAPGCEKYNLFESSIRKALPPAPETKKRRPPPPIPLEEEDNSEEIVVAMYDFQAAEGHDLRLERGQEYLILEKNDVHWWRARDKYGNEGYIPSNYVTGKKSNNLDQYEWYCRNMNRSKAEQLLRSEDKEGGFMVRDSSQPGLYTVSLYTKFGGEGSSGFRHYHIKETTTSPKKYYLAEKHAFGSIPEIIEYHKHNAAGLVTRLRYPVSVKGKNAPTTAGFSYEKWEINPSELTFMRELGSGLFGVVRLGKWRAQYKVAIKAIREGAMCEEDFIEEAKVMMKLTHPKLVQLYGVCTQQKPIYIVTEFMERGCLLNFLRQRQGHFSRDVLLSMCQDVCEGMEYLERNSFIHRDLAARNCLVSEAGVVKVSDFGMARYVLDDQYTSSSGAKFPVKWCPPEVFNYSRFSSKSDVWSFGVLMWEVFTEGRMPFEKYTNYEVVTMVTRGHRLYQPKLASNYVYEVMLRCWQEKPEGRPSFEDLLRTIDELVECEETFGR

[4] = target: Tyrosine-protein kinase ITK/TSK (Homo sapiens, UniProt Q08881); assay: Inhibition of partial length human ITK expressed in bacterial system
[5] = target: Tyrosine-protein kinase TXK (Homo sapiens, UniProt P42681); assay: Inhibition of partial length human TXK expressed in bacterial system
Chain of Tyrosine-protein kinase TXK (P42681 whole entry): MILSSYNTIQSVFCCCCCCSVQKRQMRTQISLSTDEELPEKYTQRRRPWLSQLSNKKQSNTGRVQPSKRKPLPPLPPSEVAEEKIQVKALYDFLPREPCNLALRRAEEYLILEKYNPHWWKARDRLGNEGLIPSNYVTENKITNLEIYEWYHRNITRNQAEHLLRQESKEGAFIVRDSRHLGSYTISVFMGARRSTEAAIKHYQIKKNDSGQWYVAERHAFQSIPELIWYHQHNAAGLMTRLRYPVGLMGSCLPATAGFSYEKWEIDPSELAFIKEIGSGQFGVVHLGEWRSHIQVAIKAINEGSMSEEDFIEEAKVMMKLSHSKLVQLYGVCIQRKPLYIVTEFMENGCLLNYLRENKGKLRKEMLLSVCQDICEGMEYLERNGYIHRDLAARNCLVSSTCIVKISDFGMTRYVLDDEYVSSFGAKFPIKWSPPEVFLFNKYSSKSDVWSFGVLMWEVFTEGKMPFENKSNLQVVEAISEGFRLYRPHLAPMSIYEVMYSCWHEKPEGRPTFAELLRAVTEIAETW

[6] = target: BDNF/NT-3 growth factors receptor (Homo sapiens, UniProt Q16620); assay: Inhibition of partial length human TRKB expressed in mammalian system
Chain of BDNF/NT-3 growth factors receptor (Q16620 whole entry): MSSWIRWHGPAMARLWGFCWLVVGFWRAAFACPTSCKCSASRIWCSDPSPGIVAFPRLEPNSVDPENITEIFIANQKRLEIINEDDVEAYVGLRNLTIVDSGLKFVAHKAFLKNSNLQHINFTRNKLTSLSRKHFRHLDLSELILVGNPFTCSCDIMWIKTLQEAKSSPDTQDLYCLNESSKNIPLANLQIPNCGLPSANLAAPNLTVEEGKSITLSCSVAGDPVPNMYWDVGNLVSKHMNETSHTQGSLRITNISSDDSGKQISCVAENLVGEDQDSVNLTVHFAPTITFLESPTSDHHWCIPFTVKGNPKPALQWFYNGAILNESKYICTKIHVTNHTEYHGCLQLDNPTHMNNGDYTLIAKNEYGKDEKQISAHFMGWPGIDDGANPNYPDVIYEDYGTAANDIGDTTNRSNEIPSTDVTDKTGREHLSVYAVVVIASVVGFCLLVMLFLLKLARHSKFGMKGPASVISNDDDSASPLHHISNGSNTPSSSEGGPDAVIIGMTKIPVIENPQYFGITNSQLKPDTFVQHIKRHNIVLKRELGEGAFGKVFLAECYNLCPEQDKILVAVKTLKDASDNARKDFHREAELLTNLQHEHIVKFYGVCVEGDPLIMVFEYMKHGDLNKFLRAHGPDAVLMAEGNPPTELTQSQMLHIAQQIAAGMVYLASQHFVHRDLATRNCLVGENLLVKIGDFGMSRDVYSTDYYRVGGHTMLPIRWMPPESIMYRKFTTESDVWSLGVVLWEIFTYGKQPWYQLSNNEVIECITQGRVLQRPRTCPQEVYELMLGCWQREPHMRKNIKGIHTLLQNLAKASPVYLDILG

[7] = target: Proto-oncogene tyrosine-protein kinase receptor Ret (Homo sapiens, UniProt P07949); assay: Inhibition of partial length human RET expressed in bacterial system
Chain of Proto-oncogene tyrosine-protein kinase receptor Ret (P07949 whole entry): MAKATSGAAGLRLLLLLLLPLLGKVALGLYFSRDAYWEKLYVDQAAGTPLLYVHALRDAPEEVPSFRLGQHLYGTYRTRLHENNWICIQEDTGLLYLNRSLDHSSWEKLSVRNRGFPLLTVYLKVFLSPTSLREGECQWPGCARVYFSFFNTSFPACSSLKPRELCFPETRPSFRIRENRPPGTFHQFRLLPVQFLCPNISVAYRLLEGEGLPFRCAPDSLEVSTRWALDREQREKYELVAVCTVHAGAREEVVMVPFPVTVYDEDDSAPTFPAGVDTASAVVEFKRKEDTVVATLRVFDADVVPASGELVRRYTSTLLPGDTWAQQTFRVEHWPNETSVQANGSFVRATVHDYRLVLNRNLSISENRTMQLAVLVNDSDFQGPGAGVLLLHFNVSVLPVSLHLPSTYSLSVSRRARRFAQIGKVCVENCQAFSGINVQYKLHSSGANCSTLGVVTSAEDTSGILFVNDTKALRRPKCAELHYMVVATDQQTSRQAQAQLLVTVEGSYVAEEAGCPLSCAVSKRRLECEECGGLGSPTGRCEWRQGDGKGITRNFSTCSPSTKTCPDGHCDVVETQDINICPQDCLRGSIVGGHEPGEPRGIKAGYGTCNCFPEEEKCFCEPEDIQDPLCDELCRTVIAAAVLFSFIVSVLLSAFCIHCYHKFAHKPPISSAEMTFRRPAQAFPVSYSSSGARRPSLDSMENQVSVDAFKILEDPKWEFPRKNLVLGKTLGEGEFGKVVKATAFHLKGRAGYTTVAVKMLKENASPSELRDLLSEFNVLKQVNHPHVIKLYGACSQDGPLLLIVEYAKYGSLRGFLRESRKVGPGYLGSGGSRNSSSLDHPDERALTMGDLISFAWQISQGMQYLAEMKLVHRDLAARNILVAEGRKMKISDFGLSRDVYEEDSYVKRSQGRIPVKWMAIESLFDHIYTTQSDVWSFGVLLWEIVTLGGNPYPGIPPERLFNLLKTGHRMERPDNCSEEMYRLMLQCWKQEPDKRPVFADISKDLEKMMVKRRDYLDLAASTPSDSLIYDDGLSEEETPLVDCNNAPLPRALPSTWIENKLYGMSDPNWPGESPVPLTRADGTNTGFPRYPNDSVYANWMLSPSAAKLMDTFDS

[8] = target: Tyrosine-protein kinase Lyn (Homo sapiens, UniProt P07948); assay: Inhibition of partial length human LYN expressed in bacterial system
Chain of Tyrosine-protein kinase Lyn (P07948 whole entry): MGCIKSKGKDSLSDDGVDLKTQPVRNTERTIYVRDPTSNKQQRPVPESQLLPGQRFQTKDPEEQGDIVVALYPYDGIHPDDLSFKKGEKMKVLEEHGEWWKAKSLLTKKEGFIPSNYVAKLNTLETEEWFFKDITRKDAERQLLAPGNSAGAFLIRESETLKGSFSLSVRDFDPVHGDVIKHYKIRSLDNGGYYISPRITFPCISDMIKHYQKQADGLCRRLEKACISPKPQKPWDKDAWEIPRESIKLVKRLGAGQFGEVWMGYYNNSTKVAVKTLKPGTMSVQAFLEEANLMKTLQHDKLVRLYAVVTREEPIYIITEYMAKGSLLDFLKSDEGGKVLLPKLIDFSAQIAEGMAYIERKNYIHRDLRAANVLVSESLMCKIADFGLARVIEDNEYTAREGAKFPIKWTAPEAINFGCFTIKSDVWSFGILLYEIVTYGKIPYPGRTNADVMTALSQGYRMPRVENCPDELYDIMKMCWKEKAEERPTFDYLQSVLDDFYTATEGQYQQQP

[9] = test system: Salmonella typhimurium; assay: Mutagenic activity in Salmonella typhimurium by AMES test; type: toxicity, organism-based; details: salmonella enterica subsp. enterica serovar typhimurium
[10] = Protein binding in mouse serum; type: ADME, cell-free; details: read-out: PB
[11] = target: Cytochrome P450 1A2 (Homo sapiens, UniProt P05177); assay: Inhibition of human liver microsomes CYP1A2 after 30 mins in presence of NADPH; type: ADME
Chain of Cytochrome P450 1A2 (P05177 whole entry): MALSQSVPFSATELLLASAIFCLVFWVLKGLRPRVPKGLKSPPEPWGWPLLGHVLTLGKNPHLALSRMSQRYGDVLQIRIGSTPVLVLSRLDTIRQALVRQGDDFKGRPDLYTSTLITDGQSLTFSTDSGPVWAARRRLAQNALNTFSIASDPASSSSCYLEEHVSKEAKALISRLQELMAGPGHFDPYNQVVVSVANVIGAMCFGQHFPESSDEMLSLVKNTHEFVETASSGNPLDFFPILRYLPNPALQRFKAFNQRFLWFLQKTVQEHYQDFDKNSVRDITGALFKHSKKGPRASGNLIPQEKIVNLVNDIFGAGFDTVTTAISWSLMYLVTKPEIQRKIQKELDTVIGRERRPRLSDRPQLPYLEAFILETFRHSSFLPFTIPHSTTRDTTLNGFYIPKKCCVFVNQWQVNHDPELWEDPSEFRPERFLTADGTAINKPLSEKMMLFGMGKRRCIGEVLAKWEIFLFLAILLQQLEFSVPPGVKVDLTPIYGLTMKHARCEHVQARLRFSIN

[12] = target: Cytochrome P450 3A4 (Homo sapiens, UniProt P08684); assay: Inhibition of human liver microsomes CYP3A4 after 30 mins in presence of NADPH; type: ADME
[13] = target: Cytochrome P450 2C8 (Homo sapiens, UniProt P10632); assay: Inhibition of human liver microsomes CYP2C8 after 30 mins in presence of NADPH; type: ADME
Chain of Cytochrome P450 2C8 (P10632 whole entry): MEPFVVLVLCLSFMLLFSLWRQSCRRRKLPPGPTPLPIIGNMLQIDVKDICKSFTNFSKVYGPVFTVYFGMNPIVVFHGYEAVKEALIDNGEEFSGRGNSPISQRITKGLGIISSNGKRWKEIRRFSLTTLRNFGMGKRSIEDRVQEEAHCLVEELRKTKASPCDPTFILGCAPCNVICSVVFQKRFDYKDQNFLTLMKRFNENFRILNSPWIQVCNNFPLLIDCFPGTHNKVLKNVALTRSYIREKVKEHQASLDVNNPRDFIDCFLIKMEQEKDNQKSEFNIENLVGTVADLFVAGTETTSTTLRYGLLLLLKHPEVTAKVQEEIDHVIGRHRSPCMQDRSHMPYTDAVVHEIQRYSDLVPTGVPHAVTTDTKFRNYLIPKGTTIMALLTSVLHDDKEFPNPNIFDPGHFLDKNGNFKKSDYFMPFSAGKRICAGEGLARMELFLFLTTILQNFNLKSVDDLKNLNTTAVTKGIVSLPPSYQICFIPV

[14] = Aqueous solubility of the compound; type: physicochemical; details: aqueous medium
[15] = Permeability of the compound at pH 5.5 by PAMPA; type: ADME; details: read-out: permeability
[16] = Passive permeability from apical to basolateral side in human Caco2 cells; type: ADME, cell-based; details: Caco-2, read-out: permeability
[17] = Passive permeability from basolateral to apical side in human Caco2 cells; type: ADME, cell-based; details: Caco-2, read-out: permeability
[18] = test system: Mus musculus; assay: Decrease in anti-KLH IgM titers in chronic Balb/C mouse KLH antibody response model at 5 to 45 mg/kg, po qd administered through oral gavage after 14 days by ELISA; type: functional, organism-based
How it was run: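 Chronic KLH challenge model in mice with compound given by mouth. Anti-KLH IgM appears in the first week after challenge. Switching to IgG anti-KLH is evident by day 14.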

[19] = test system: Mus musculus; assay: Antiarthritic activity in DBA/1 mouse model of collagen-induced arthritis inflammation assessed reduction in disease severity dosed daily and orally beginning on day of primary immunization; type: functional, organism-based
[20] = test system: Mus musculus; assay: Antiarthritic activity in DBA/1 mouse model of collagen-induced arthritis inflammation assessed reduction in disease severity at 10 mg/kg, po dosing daily starting on day of primary immunization; type: functional; design: scale not given: the % may be the effect or the level left
[21] = test system: Mus musculus; assay: Time required for plasma concentration to reach above in vitro BCR/IgM/IgG-stimulated CD69 expression mouse whole blood IC50 in DBA/1 mouse CIA model at 20 mg/kg administered daily through oral gavage starting on day of primary immunization; type: ADME, organism-based; details: in vivo
[22] = test system: Mus musculus; assay: Antiarthritic activity in DBA/1 mouse model of collagen-induced arthritis inflammation assessed as inhibition of bone resorption end points dosed daily and orally beginning on day of primary immunization by micro-CT analysis; type: functional, organism-based
[23] = test system: Mus musculus; assay: Antiarthritic activity in DBA/1 mouse model of collagen-induced arthritis inflammation assessed as protection against pitting dosed daily and orally beginning on day of primary immunization by microcomputed tomography imaging analysis; type: functional, organism-based
[24] = test system: Mus musculus; assay: Antiarthritic activity in DBA/1 mouse model of collagen-induced arthritis inflammation assessed as reduction of disease severity at 30 mg/kg, qd administered through oral gavage dosed after day 21 booster immunization; type: functional, organism-based
[25] = test system: Mus musculus; assay: Antiarthritic activity in Balb/C mouse model of anti-collagen antibody-induced arthritis assessed as reduction in paw clinical scores at dosed orally daily for 3 days followed by LPS challenge; type: functional, organism-based
[26] = test system: Mus musculus; assay: Antiarthritic activity in Balb/C mouse model of anti-collagen antibody-induced arthritis assessed as reduction in paw clinical scores at 30 mg/kg, po dosed daily for 3 days followed by LPS challenge; type: functional, organism-based
[27] = Cmax in mouse plasma at 5 mg/kg, administered through oral gavage after 0.25 to 24 hrs by LC/MS/MS analysis; type: ADME, organism-based; design: dose 5 mg/kg, route oral
[28] = Plasma clearance in mouse at 2 mg/kg, iv through bolus administration after 0.05 to 24 hrs by LC/MS/MS analysis; type: ADME, organism-based
[29] = AUC in Sprague-Dawley rat plasma at 5 mg/kg, administered through oral gavage by LC/MS/MS analysis; type: ADME, organism-based
[30] = Volume of distribution in steady state in Sprague-Dawley rat at 2 mg/kg, iv through bolus administration by LC/MS/MS analysis; type: ADME, organism-based; details: in vivo, read-out: Vdss
[31] = Oral bioavailability in Sprague-Dawley rat at 5 mg/kg by LC/MS/MS analysis; type: ADME, organism-based; details: in vivo
[32] = Cmax in Beagle dog plasma at 2 mg/kg, administered through oral gavage after 0.25 to 48 hrs by LC/MS/MS analysis; type: ADME, organism-based, Canis lupus familiaris; design: dose 2 mg/kg, route oral
[33] = Tmax in Beagle dog plasma at 2 mg/kg, administered through oral gavage after 0.25 to 48 hrs by LC/MS/MS analysis; type: ADME, organism-based, Canis lupus familiaris
[34] = Half life in Beagle dog plasma at 2 mg/kg, iv through bolus administration after 0.167 to 48 hrs by LC/MS/MS analysis; type: ADME, organism-based, Canis lupus familiaris
[35] = Volume of distribution in steady state in Beagle dog at 2 mg/kg, iv through bolus administration after 0.167 to 48 hrs by LC/MS/MS analysis; type: ADME, organism-based, Canis lupus familiaris; details: in vivo, read-out: Vdss
[36] = Tmax in cynomolgus monkey plasma at 2 mg/kg, administered through oral gavage after 0.25 to 48 hrs by LC/MS/MS analysis; type: ADME, organism-based, Macaca fascicularis
[37] = Plasma clearance in cynomolgus monkey at 2 mg/kg, iv through bolus administration after 0.167 to 48 hrs by LC/MS/MS analysis; type: ADME, organism-based, Macaca fascicularis
[38] = Volume of distribution in steady state in cynomolgus monkey at 2 mg/kg, iv through bolus administration after 0.167 to 48 hrs by LC/MS/MS analysis; type: ADME, organism-based, Macaca fascicularis; details: in vivo, read-out: Vdss
[39] = test system: Mus musculus; assay: Antiarthritic activity in DBA/1 mouse model of collagen-induced arthritis inflammation assessed as protection against fusion of small bones dosed daily and orally beginning on day of primary immunization by microcomputed tomography imaging analysis; type: functional, organism-based

AUC(0-t) at 24 h [1]: 80 µM·h
Cmax [2]: 8.96 µM
pIC50 [3]: 7.89
pIC50 [4]: 7.02
pIC50 [5]: 6.74
pIC50 [6]: 7.00
pIC50 [7]: 6.96
pIC50 [8]: 6.80
fraction unbound [10]: 0.01
pIC50 [11]: < 4.40
pIC50 [12]: < 4.40
pIC50 [13]: < 5.10
solubility [14]: < 1 µg/mL
Papp [15]: 87.6 ×10⁻⁶ cm/s
Papp A→B [16]: < 1.5 ×10⁻⁶ cm/s
Papp B→A [17]: 12.2 ×10⁻⁶ cm/s
Time [21]: 20 h
Cmax [27]: 3.8 µM
clearance [28]: 4.9 mL/min/kg
AUC [29]: 21.2 µM·h
Vd [30]: 2.6 L/kg
bioavailability [31]: 84%
Cmax [32]: 1.2 µM
Tmax [33]: 1.6 h
half-life [34]: 10.4 h
Vd [35]: 3.2 L/kg
Tmax [36]: 2.7 h
clearance [37]: 2.1 mL/min/kg
Vd [38]: 1.6 L/kg
SMILES: Cc1c(-c2ccc(C(N)=O)c3[nH]c4cc(C(C)(C)O)ccc4c23)cccc1-n1cnc2ccccc2c1=O
Activity [9]: Non-Toxic
Activity [18]: Active
Activity [19]: Dose-dependent effect
Activity [20]: 40%
Activity [22]: Active
Activity [23]: Dose-dependent effect
Activity [24]: Active
Activity [25]: Dose-dependent effect
Activity [26]: Active
Activity [39]: Dose-dependent effect
